This passage reports Binding activity and Ki results from ChEMBL document CHEMBL1138795, “Inhibition of nucleoside transport by new analogues of 4-nitrobenzylthioinosine: replacement of the ribose moiety by substituted benzyl groups” (J Med Chem, 2004).

pKi: −log10 of the molar value.

The target of one assay is T1, Equilibrative nucleoside transporter 1 (Homo sapiens) (UniProt Q99808).
T1 sequence (whole entry): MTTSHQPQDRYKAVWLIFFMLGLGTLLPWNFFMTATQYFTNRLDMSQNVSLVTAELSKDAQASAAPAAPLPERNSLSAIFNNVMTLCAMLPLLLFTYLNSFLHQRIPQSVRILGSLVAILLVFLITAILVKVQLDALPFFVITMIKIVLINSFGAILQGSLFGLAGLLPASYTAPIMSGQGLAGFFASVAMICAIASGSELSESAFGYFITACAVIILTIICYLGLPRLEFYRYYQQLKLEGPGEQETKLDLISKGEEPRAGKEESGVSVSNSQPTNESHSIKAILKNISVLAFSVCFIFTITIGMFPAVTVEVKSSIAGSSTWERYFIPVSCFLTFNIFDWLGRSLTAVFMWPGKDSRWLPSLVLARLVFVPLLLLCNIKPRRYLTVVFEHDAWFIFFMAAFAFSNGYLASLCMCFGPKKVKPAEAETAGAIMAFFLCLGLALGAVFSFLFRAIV
Put plainly: Displacement of [3H]NBTI from human erythrocyte membrane at 10 uM. The method, boiled down:
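Human erythrocyte ghost membranes (whole blood lysed in 10 mM MgCl2/10 mM Tris-HCl pH 8.0, repeated water washes, resuspended in 50 mM Tris-HCl pH 7.4, stored −80 °C) incubated to equilibrium at 25 °C with [3H]NBTI (KD 0.59 nM). Test compound at a single 10 μM concentration. Result expressed as percent displacement of specific radioligand binding.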
(Displacement assays read how much labelled ligand stays bound in the presence of the test substance.)
The compound `O=[N+]([O-])c1ccc(CSc2ncnc3c2ncn3Cc2ccccc2F)cc1` came in with a Binding activity of 38%. Still for that read-out and setting: with `O=[N+]([O-])c1ccc(CSc2ncnc3c2ncn3Cc2ccccn2)cc1` the figure was 42%; with `O=[N+]([O-])c1ccc(CSc2ncnc3c2ncn3Cc2c(Cl)cccc2Cl)cc1`, 6%; with `O=[N+]([O-])c1ccc(CSc2ncnc3c2ncn3Cc2cccc(F)c2F)cc1`, 32%.

`O=[N+]([O-])c1ccc(CSc2ncnc3c2ncn3Cc2ccccc2Cl)cc1`: the Binding activity was 44%. As to `O=[N+]([O-])c1ccc(CSc2ncnc3c2ncn3Cc2c(F)cccc2F)cc1`, the Binding activity is 32%. On the same count and under the same terms, the same measure for `O=[N+]([O-])c1ccc(CSc2ncnc3c2ncn3Cc2ccc(OC(F)(F)F)cc2)cc1`: 24%; for `COc1cc(Cn2cnc3c(SCc4ccc([N+](=O)[O-])cc4)ncnc32)cc(OC)c1`: 47%.

The compound `O=[N+]([O-])c1ccc(CSc2ncnc3c2ncn3Cc2ccc(Cl)c(Cl)c2)cc1` registered a Binding activity of 34%.

In another assay the target is T2, Equilibrative nucleoside transporter 1 (Homo sapiens, UniProt Q99808).
T2 sequence (Q99808 whole entry): T1 sequence (whole entry)
Put plainly: Inhibition of [3H]NBTI binding to nucleoside transport protein of human erythrocyte membrane. The method, boiled down: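 Equilibrium displacement of [3H]NBTI (KD 0.59 nM) from human erythrocyte ghost membranes at 25 °C. Membranes prepared by hypotonic lysis in Tris-HCl/MgCl2 pH 8.0 and resuspended in 50 mM Tris-HCl pH 7.4. Compounds giving ≥50% inhibition at 10 μM were run over a concentration range. IC50 values were converted to Ki, n = 3, reported with SEM.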
Regarding `O=[N+]([O-])c1ccc(CSc2ncnc3c2ncn3Cc2ccccc2-c2cccc(C(F)(F)F)c2)cc1`, the pKi is 7.07.

Compound `O=[N+]([O-])c1ccc(CSc2ncnc3c2ncn3Cc2ccccc2-c2ccccc2O)cc1` gave a pKi of 6.71. This pKi is 0.36 log units lower than that of the compound before.

Consider `O=[N+]([O-])c1ccc(CSc2ncnc3c2ncn3Cc2cc(F)ccc2F)cc1`, for which the pKi is 5.79. On to `O=[N+]([O-])c1ccc(CSc2ncnc3c2ncn3Cc2ccccc2-c2ccc(C(F)(F)F)cc2)cc1`, for which the negative logarithm of the Ki (pKi) was 7.41. Against the preceding compound, the pKi is 1.62 log units higher. Still for that read-out and setting: the same measure for `Cc1ccc(Cn2cnc3c(SCc4ccc([N+](=O)[O-])cc4)ncnc32)cc1`: 6.15; for `O=[N+]([O-])c1ccc(CSc2ncnc3c2ncn3Cc2cccc(Cl)c2)cc1`: 6.67. On the same count and under the same terms, with `O=[N+]([O-])c1ccc(CSc2ncnc3c2ncn3Cc2ccccc2-c2ccc(O)cc2)cc1` the figure was 6.81; with `O=[N+]([O-])c1ccc(CSc2ncnc3c2ncn3Cc2ccc([N+](=O)[O-])cc2)cc1`, 6.70; with `O=[N+]([O-])c1ccc(CSc2ncnc3c2ncn3Cc2cccc(C(F)(F)F)c2)cc1`, 5.66. `O=[N+]([O-])c1ccc(CSc2ncnc3c2ncn3Cc2ccc(F)cc2)cc1` had a negative-log Ki (pKi) of 5.48.

`O=[N+]([O-])c1ccc(CSc2ncnc3c2ncn3Cc2cccc(F)c2)cc1` had a pKi of 6.44. Same read-out and setting: with `COc1ccc(-c2ccccc2Cn2cnc3c(SCc4ccc([N+](=O)[O-])cc4)ncnc32)cc1` the figure was 6.98. On the same count and under the same terms, with `O=[N+]([O-])c1ccc(CSc2ncnc3c2ncn3Cc2ccccc2-c2ccccc2F)cc1` the figure was 6.95; with `O=[N+]([O-])c1ccc(CSc2ncnc3c2ncn3CCc2ccccc2)cc1`, 5.66.

The compound `CC(C)(C)OC(=O)Nc1ccccc1Cn1cnc2c(SCc3ccc([N+](=O)[O-])cc3)ncnc21` had a pKi of 6.37. This pKi lies 0.71 log units higher than the previous one.

Take `COc1cccc(Cn2cnc3c(SCc4ccc([N+](=O)[O-])cc4)ncnc32)c1`: the pKi was 6.58. Still for that read-out and setting: with `COc1ccccc1-c1ccccc1Cn1cnc2c(SCc3ccc([N+](=O)[O-])cc3)ncnc21` the figure was 6.65; with `O=[N+]([O-])c1ccc(CSc2ncnc3c2ncn3Cc2ccc(I)cc2)cc1`, 6.89. In the case of `O=[N+]([O-])c1ccc(CSc2ncnc3c2ncn3Cc2ccccc2-c2ccsc2)cc1`, the pKi is 7.05. `COc1cccc(-c2ccccc2Cn2cnc3c(SCc4ccc([N+](=O)[O-])cc4)ncnc32)c1` showed a negative logarithm of the Ki (pKi) of 6.66. The same measure, in the same setting: the same measure for `O=[N+]([O-])c1ccc(CSc2ncnc3c2ncn3CCCc2ccccc2)cc1`: 6.31; for `O=[N+]([O-])c1ccc(CSc2ncnc3c2ncn3Cc2cc(F)cc(F)c2)cc1`: 5.81.

Consider `O=[N+]([O-])c1ccc(CSc2ncnc3c2ncn3Cc2cccnc2)cc1`, for which the pKi was 5.57.

For the compound `O=[N+]([O-])c1ccc(CSc2ncnc3c2ncn3Cc2ccc(F)cc2F)cc1`, the pKi was 5.31. Same read-out and setting: the same measure for `O=[N+]([O-])c1ccc(CSc2ncnc3c2ncn3Cc2ccccc2-c2cccs2)cc1`: 6.89.

The compound `O=[N+]([O-])c1ccc(CSc2ncnc3c2ncn3Cc2ccc(Cl)cc2)cc1` showed a pKi of 6.63. The same measure, in the same setting: with `O=[N+]([O-])c1ccc(CSc2ncnc3c2ncn3Cc2ccccc2-c2ccc(F)cc2)cc1` the figure was 7.03; with `O=[N+]([O-])c1ccc(CSc2ncnc3c2ncn3Cc2cccc(O)c2)cc1`, 6.82.

Turning to `COc1ccc(Cn2cnc3c(SCc4ccc([N+](=O)[O-])cc4)ncnc32)cc1`, the pKi was 6.25.

`O=[N+]([O-])c1ccc(CSc2ncnc3c2ncn3Cc2ccncc2)cc1` showed a pKi of 5.66. `O=[N+]([O-])c1ccc(CSc2ncnc3c2ncn3Cc2ccccc2-c2cccc(O)c2)cc1` gave a pKi of 6.71. `COc1ccccc1Cn1cnc2c(SCc3ccc([N+](=O)[O-])cc3)ncnc21` gave a pKi of 6.96. Same read-out and setting: the same measure for `O=[N+]([O-])c1ccc(CSc2ncnc3c2ncn3Cc2ccccc2O)cc1`: 7.41. Still for that read-out and setting: with `O=[N+]([O-])c1ccc(CSc2ncnc3c2ncn3Cc2ccc(F)c(F)c2)cc1` the figure was 6.19; with `Nc1ccccc1Cn1cnc2c(SCc3ccc([N+](=O)[O-])cc3)ncnc21`, 6.91; with `Cc1ccccc1-c1ccccc1Cn1cnc2c(SCc3ccc([N+](=O)[O-])cc3)ncnc21`, 6.90. Same read-out and setting: the same measure for `O=[N+]([O-])c1ccc(CSc2ncnc3c2ncn3Cc2ccccc2-c2ccccc2)cc1`: 6.55.

What is called pKi is the Ki on a negative log10 scale, so that one unit is a factor of ten.
